Consider one compound from ChEMBL document CHEMBL5030505, “Assessment of NR4A Ligands That Directly Bind and Modulate the Orphan Nuclear Receptor Nurr1” (J Med Chem, 2020).

What all share (format): cell-based
The target of data set [1] is Nuclear receptor subfamily 4 group A member 2 (Homo sapiens) (UniProt P43354). Put plainly: Modulation of full length human Nurr1 expressed in HEK293T cells co-transfected with luciferase reporter plasmid harboring NurRE response element assessed as decrease in luciferase activity at 12.5 to 50 uM incubated for 18 hrs by luciferase reporter gene assay. Particulars: filed as modulator, dose 12.5-50 µM. In short, it runs like this:
(§1)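 Full-length Nurr1 plasmid, alone (2 μg) or 1 μg plus full-length RXRα (1 μg), cotransfected with 3xNBRE- or 3xNurRE-luciferase reporter (6 μg) using Lipofectamine 2000, 18 h. Cells replated at 10,000/well for 4 h. Four ligand concentrations, or vehicle (water, ethanol or DMSO), added in quadruplicate for 18 h. Luciferase read. Fold change vs vehicle, mean ± s.e.m., one-way ANOVA vs vehicle.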
For orientation: A reporter such as luciferase makes a cellular process visible.

Data set [2] has the same target. Kind of data set: Modulation of full length human Nurr1 expressed in SKNBE(2) cells co-transfected with RXRalpha and luciferase reporter plasmid harboring NBRE response element assessed as decrease in luciferase activity at 12.5 to 50 uM incubated for 18 hrs by luciferase reporter gene assay. Particulars: SKNBE2, filed as modulator, dose 12.5-50 µM. In short, it runs like this:
(§2)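 SK-N-BE(2)-C cells were kept in 1:1 EMEM/F12 with 10% FBS at 37°C and 5% CO2. They were cotransfected with full-length Nurr1 (1 μg), full-length RXRα (1 μg) and 3xNBRE- or 3xNurRE-luc reporter (6 μg) for 18 h, replated at 10,000 cells/well for 4 h, and then treated with ligand or vehicle in quadruplicate for 18 h. The readout was luciferase luminescence as fold over vehicle, reported as mean ± s.e.m. (n=4) from 2 independent experiments, one-way ANOVA.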

For data set [3], the system named is PC-12. Put plainly: Cytotoxicity in rat PC-12 cells assessed as reduction in cell viability at 12.5 to 50 uM incubated for 18 hrs by Cell Titer-Glo assay. Particulars: pc-12, 18 h, dose 12.5-50 µM. In short, it runs like this:
(§3)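 Cells seeded at 1.5 million per 10-cm dish. Next day they were replated at 10,000 cells/well and rested 4 h. Ligand or vehicle (water, ethanol or DMSO, by ligand) was added in dose-response format in quadruplicate. After 18 h, viability was read by CellTiter-Glo luminescence. Data are mean ± s.e.m., generally representative of 2 independent experiments. One-way ANOVA versus vehicle.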
On the technique in general: In ATP-based viability assays light output follows the ATP content of the culture.

In the next data set the test system is SKNBE2. Kind of data set: Modulation of Gal4-fused VP16 expressed in SKNBE(2) cells co-transfected with UAS repoter gene assessed as decrease in luciferase activity at 12.5 to 50 uM incubated for 18 hrs by luciferase reporter gene assay. Particulars: Human alphaherpesvirus 2, filed as modulator, dose 12.5-50 µM. In outline: (§4)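 Cells in 10-cm dishes were transfected with Gal4-VP16 expression plasmid (2 μg) plus 5xUAS-luciferase reporter (2 μg) for 18 h. They were replated at 10,000 cells/well for 4 h, then given ligand or vehicle (water, ethanol or DMSO) in quadruplicate for 18 h. Luciferase was read with Britelite Plus. Fold change is versus vehicle-treated cells, with one-way ANOVA versus vehicle.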

Data set [4] addresses Nuclear receptor subfamily 4 group A member 2 (Homo sapiens) (UniProt P43354). Put plainly: Modulation of full length human Nurr1 expressed in HEK293T cells co-transfected with RXRalpha and luciferase reporter plasmid harboring NBRE response element assessed as decrease in luciferase activity at 12.5 to 50 uM incubated for 18 hrs by luciferase reporter gene assay. Particulars: filed as modulator, dose 12.5-50 µM. In outline:
as §1

The target is the same in data set [5]. Put plainly: Modulation of full length human Nurr1 expressed in PC12 cells co-transfected with RXRalpha and luciferase reporter plasmid harboring NurRE response element at 12.5 to 50 uM incubated for 18 hrs by luciferase reporter gene assay. Particulars: PC-12, dose 12.5-50 µM. In short, it runs like this:
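PC12 cells were grown at 37°C and 5% CO2 in […] medium with 15% horse serum and 2.5% FBS. They were transfected with full-length Nurr1 (1 μg) plus full-length RXRα (1 μg) and 3xNBRE- or 3xNurRE-luciferase reporter (6 μg) for 18 h, then replated at 10,000 cells/well for 4 h. Ligand or vehicle (water, ethanol or DMSO) was added in quadruplicate for 18 h. Luminescence was read as fold change over vehicle. Results are mean ± s.e.m., n=4, from 2 independent experiments, analysed by one-way ANOVA against vehicle.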

Data set [6] has the same target. Kind of data set: Modulation of full length human Nurr1 expressed in SKNBE(2) cells co-transfected with luciferase reporter plasmid harboring NBRE response element assessed as decrease in luciferase activity at 12.5 to 50 uM incubated for 18 hrs by luciferase reporter gene assay. The following applies: SKNBE2, filed as modulator, dose 12.5-50 µM. In outline:
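Transfection of SK-N-BE(2)-C cells (1:1 EMEM/F12, 10% FBS, 37°C, 5% CO2) used full-length Nurr1 alone (2 μg, no RXRα) with 3xNBRE- or 3xNurRE-luciferase reporter (6 μg) for 18 h. Cells were replated at 10,000/well for 4 h, then exposed to ligand or vehicle in quadruplicate for 18 h. Luminescence was expressed as fold over vehicle, as mean ± s.e.m. (n=4) from 2 independent experiments, one-way ANOVA against vehicle.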

For data set [7] the target is unchanged. Put plainly: Modulation of full length human Nurr1 expressed in PC12 cells co-transfected with luciferase reporter plasmid harboring NurRE response element at 12.5 to 50 uM incubated for 18 hrs by luciferase reporter gene assay. Particulars: PC-12, dose 12.5-50 µM. In outline:
(§5)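 Here PC12 cells (FK-12 medium, 15% horse serum, 2.5% FBS, 37°C, 5% CO2) received full-length Nurr1 (2 μg) without RXRα, plus 3xNBRE- or 3xNurRE-luciferase reporter (6 μg), for 18 h. Cells were replated at 10,000/well for 4 h, then treated with ligand or vehicle in quadruplicate for 18 h. Luciferase luminescence was normalized to vehicle-treated cells. Results are mean ± s.e.m. (n=4) from 2 independent experiments, with one-way ANOVA against vehicle.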

Data set [8] has as its system PC-12. Put plainly: Modulation of Gal4-fused VP16 expressed in PC12 cells co-transfected with UAS repoter gene assessed as decrease in luciferase activity at 12.5 to 50 uM incubated for 18 hrs by luciferase reporter gene assay. The following applies: Human alphaherpesvirus 2, filed as modulator, dose 12.5-50 µM. In short, it runs like this:
as §4

Data set [9] addresses Nuclear receptor subfamily 4 group A member 2 (Homo sapiens) (UniProt P43354). Kind of data set: Modulation of full length human Nurr1 expressed in SKNBE(2) cells co-transfected with RXRalpha and luciferase reporter plasmid harboring NBRE response element assessed as increase in luciferase activity at 12.5 to 50 uM incubated for 18 hrs by luciferase reporter gene assay. The following applies: SKNBE2, filed as modulator, dose 12.5-50 µM. In outline: as §2

Data set [10] has the same target. Put plainly: Modulation of full length human Nurr1 expressed in SKNBE(2) cells co-transfected with luciferase reporter plasmid harboring NurRE response element assessed as decrease in luciferase activity at 12.5 to 50 uM incubated for 18 hrs by luciferase reporter gene assay. Particulars: SKNBE2, filed as modulator, dose 12.5-50 µM.
The subject of the next data set is HEK-293T. Kind of data set: Cytotoxicity in human HEK293T cells assessed as reduction in cell viability at 12.5 to 50 uM incubated for 18 hrs by Cell Titer-Glo assay. Particulars: dose 12.5-50 µM. In short, it runs like this:
as §3

Data set [11] deals with Nuclear receptor subfamily 4 group A member 2 (Homo sapiens) (UniProt P43354). Put plainly: Modulation of full length human Nurr1 expressed in HEK293T cells co-transfected with RXRalpha and luciferase reporter plasmid harboring NBRE response element assessed as increase in luciferase activity at 12.5 to 50 uM incubated for 18 hrs by luciferase reporter gene assay. Particulars: filed as modulator, dose 12.5-50 µM. In outline:
as §1

For data set [12] the target is unchanged. Kind of data set: Modulation of full length human Nurr1 expressed in PC12 cells co-transfected with luciferase reporter plasmid harboring NBRE response element at 12.5 to 50 uM incubated for 18 hrs by luciferase reporter gene assay. Particulars: PC-12, dose 12.5-50 µM. In outline:
as §5

Another data set deals with SK-N-BE(2). Kind of data set: Cytotoxicity in human SKNBE2 cells assessed as reduction in cell viability at 12.5 to 50 uM incubated for 18 hrs by Cell Titer-Glo assay. Particulars: dose 12.5-50 µM. In short, it runs like this:
as §3

For the next data set, the system named is HEK293T. Put plainly: Modulation of Gal4-fused VP16 expressed in HEK293T cells co-transfected with UAS repoter gene assessed as decrease in luciferase activity at 12.5 to 50 uM incubated for 18 hrs by luciferase reporter gene assay. The following applies: Human alphaherpesvirus 2, filed as modulator, dose 12.5-50 µM. In short, it runs like this: as §4

In data set [13] the target is Nuclear receptor subfamily 4 group A member 2 (Homo sapiens) (UniProt P43354). Kind of data set: Modulation of full length human Nurr1 expressed in HEK293T cells co-transfected with luciferase reporter plasmid harboring NBRE response element assessed as decrease in luciferase activity at 12.5 to 50 uM incubated for 18 hrs by luciferase reporter gene assay. Particulars: filed as modulator, dose 12.5-50 µM. In outline:
as §1

Data set [14] has the same target. Put plainly: Modulation of full length human Nurr1 expressed in SKNBE(2) cells co-transfected with RXRalpha and luciferase reporter plasmid harboring NurRE response element assessed as decrease in luciferase activity at 12.5 to 50 uM incubated for 18 hrs by luciferase reporter gene assay. Particulars: SKNBE2, filed as modulator, dose 12.5-50 µM. In outline: as §2

For data set [15] the target is unchanged. Put plainly: Modulation of full length human Nurr1 expressed in HEK293T cells co-transfected with RXRalpha and luciferase reporter plasmid harboring NurRE response element assessed as decrease in luciferase activity at 12.5 to 50 uM incubated for 18 hrs by luciferase reporter gene assay. The following applies: filed as modulator, dose 12.5-50 µM. In outline:
as §1

Calls of active or inactive are those of the source. The calls are words filed in the database; no cut-off is given here.

Nuclear receptor subfamily 4 group A member 2 (Homo sapiens), sequence (P43354 whole entry): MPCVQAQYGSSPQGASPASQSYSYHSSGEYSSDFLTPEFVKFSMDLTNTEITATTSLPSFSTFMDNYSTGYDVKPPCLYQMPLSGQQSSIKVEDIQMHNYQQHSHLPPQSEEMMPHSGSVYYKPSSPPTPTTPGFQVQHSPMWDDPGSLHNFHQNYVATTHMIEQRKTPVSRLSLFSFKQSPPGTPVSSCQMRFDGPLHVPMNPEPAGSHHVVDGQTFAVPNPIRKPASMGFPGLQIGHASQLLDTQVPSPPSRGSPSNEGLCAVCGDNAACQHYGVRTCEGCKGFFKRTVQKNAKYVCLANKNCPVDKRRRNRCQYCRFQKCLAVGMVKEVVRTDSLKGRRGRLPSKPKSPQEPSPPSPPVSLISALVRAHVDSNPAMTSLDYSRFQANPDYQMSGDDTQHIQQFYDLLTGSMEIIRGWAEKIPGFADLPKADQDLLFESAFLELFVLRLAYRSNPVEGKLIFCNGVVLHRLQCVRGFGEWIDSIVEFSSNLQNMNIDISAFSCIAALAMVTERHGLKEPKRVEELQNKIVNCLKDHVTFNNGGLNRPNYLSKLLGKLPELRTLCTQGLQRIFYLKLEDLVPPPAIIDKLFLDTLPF

In the case of `Clc1ccc(C(c2c[nH]c3ccccc23)c2c[nH]c3ccccc23)cc1`, the outcome (in data set [1]; in [2]; in the data set on SKNBE2; in data set [4]; in data set [6]; in the data set with PC-12 [8]) was Active. Also, the outcome (in data set [9]; in data set [10]; in [11]; in the data set with HEK293T; in [13]; in data set [14]) was Active. In data set [15], the outcome was Active. Further, the Activity result with PC-12 [3], in the data set on HEK-293T and in the data set with SK-N-BE(2) was “Toxic” throughout. Moreover, the result in [5], in data set [7] and in [12] was inactive.
